From ChEMBL document CHEMBL1135063, “Cytotoxic and antibacterial activity of 2-oxopurine derivatives” (Bioorg Med Chem Lett, 2002)
≈ marks a conversion by molar mass, not a printed value.

Legend:
K562 [1] = experiment: Cytotoxicity against chronic myelogenous leukemia cell line K-562 was determined by measuring [3H]thymidine incorporation at a concentration 10 ug/mL after 48 h; type: functional; details: Homo sapiens
Procedure, shortened: (§1)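 K-562 cells in RPMI 1640 with 10% FCS, 2 mM L-glutamine and kanamycin, humidified 5% CO2. Log-phase cells seeded at 2 × 10^4 cells/mL and exposed to compound (DMSO, 0.05% final) over a 10 to 0.078 range for 48 h. Cells were then pulsed 2 h with [3H]-thymidine, filter-harvested and cell-associated radioactivity counted. Percent inhibition or IC50 is reported with SD.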

K562 [2] = experiment: Cytotoxicity against chronic myelogenous leukemia cell line K-562 was determined by measuring [3H]thymidine incorporation after 48 h; type: functional, cell-based; details: Homo sapiens; procedure, shortened: as §1
Lacticaseibacillus casei [3] = experiment: Tested for antibacterial activity against Lactobacillus casei; type: functional
[4] = test system: Mycobacterium tuberculosis; experiment: Tested for percent inhibition against Mycobacterium tuberculosis at concentration of 12.5 ug/mL; type: functional
Procedure, shortened: (§2)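 M. tuberculosis H37Rv (ATCC 27294) grown in BACTEC 12B medium; inhibition read out by Microplate Alamar Blue assay.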

K562 [5] = experiment: Cytotoxicity against chronic myelogenous leukemia cell line K-562 was determined by measuring [3H]thymidine incorporation at a concentration of 10 ug/mL after 5 h; type: functional; details: Homo sapiens
Procedure, shortened: (§3)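 K-562 cells in RPMI 1640 with 10% FCS, 2 mM L-glutamine and kanamycin, 5% CO2. Log-phase cells seeded at 4 × 10^4 cells/mL and exposed to compound (DMSO, 0.05% final) over a 10 to 0.078 range for 5 h. Cells were then pulsed 2 h with [3H]-thymidine, harvested onto fiberglass filters and counted. IC50 is the concentration inhibiting incorporation by 50%. Values are given with SD.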

K562 [6] = experiment: Cytotoxicity against chronic myelogenous leukemia cell line K-562 was determined by measuring [3H]thymidine incorporation at a concentration of 1.25 ug/mL after 48 h; type: functional; details: Homo sapiens; procedure, shortened: as §1
K562 [7] = experiment: Concentration that reduces [3H]thymidine incorporation by 50% in chronic myelogenous leukemia cell line K-562 after 5 h; type: functional, cell-based; details: Homo sapiens; procedure, shortened: as §3
K562 [8] = experiment: Cytotoxicity against chronic myelogenous leukemia cell line K-562 was determined by measuring [3H]thymidine incorporation at a concentration 1 ug/mL after 48 h; type: functional; details: Homo sapiens; procedure, shortened: as §1
K562 [9] = experiment: Cytotoxicity against chronic myelogenous leukemia cell line K-562 was determined by measuring [3H]thymidine incorporation at a concentration of 1 ug/mL after 5 h; type: functional; details: Homo sapiens; procedure, shortened: as §3
K562 [10] = experiment: Cytotoxicity against chronic myelogenous leukemia cell line K-562 was determined by measuring [3H]thymidine incorporation at a concentration of 1.00 ug/mL after 5 h; type: functional; details: Homo sapiens; procedure, shortened: as §3
K562 [11] = experiment: Cytotoxicity against chronic myelogenous leukemia cell line K-562 was determined by measuring [3H]thymidine incorporation at a concentration of 1.00 ug/mL after 48 h; type: functional; details: Homo sapiens; procedure, shortened: as §1
Vero = experiment: Tested for inhibition against Vero cells at 12.5 ug/mL; type: functional, cell-based; details: Chlorocebus sabaeus
[12] = test system: Mycobacterium tuberculosis; experiment: Tested for antibacterial activity against Mycobacterium tuberculosis; type: functional; procedure, shortened: as §2
Mycobacterium avium = experiment: Tested for percent inhibition against Mycobacterium avium at 12.5 ug/mL; type: functional
[13] = test system: Mycobacterium tuberculosis; experiment: Tested for percent inhibition against Mycobacterium tuberculosis at 12.5 ug/mL; type: functional; procedure, shortened: as §2
K562 [14] = experiment: Cytotoxicity against chronic myelogenous leukemia cell line K-562 was determined by measuring [3H]-thymidine incorporation at a concentration of 1.25 ug/mL after 5 h; type: functional; details: Homo sapiens; procedure, shortened: as §3
[15] = test system: Mycobacterium tuberculosis; experiment: Tested for percent inhibition against Mycobacterium tuberculosis at 12.5 ug/mL concentration; type: functional; procedure, shortened: as §2
[16] = test system: Mycobacterium tuberculosis; experiment: Antibacterial activity was evaluated against Mycobacterium tuberculosis; type: functional; procedure, shortened: as §2
K562 [17] = experiment: Cytotoxicity against chronic myelogenous leukemia cell line K-562 was determined by measuring [3H]thymidine incorporation at a concentration of 10 ug/mL after 48 h; type: functional; details: Homo sapiens; procedure, shortened: as §1
K562 [18] = experiment: Cytotoxicity against chronic myelogenous leukemia cell line K-562 determined using [3H]thymidine incorporation at a concentration 10 ug/mL after 48 h; type: functional; details: Homo sapiens; procedure, shortened: as §1
K562 [19] = experiment: Cytotoxicity against chronic myelogenous leukemia cell line K-562 determined using [3H]thymidine incorporation at a concentration of 1.00 ug/mL after 48 h; type: functional; details: Homo sapiens; procedure, shortened: as §1
[20] = test system: Mycobacterium tuberculosis; experiment: Tested for percent inhibition against Mycobacterium tuberculosis at a concentration of 12.5 ug/mL; type: functional; procedure, shortened: as §2
Lacticaseibacillus casei [21] = experiment: Tested for inhibitory effect on Gram-positive bacterium; Lactobacillus casei; type: functional
K562 [22] = experiment: Cytotoxicity against chronic myelogenous leukemia cell line K-562 was determined by measuring [3H]thymidine incorporation after 5 h; type: functional, cell-based; details: Homo sapiens; procedure, shortened: as §3

Compound | inhibition at 10 µg/mL (K562 [1]) | IC50 (K562 [2]) | inhibition at 10 µg/mL (K562 [5]) | inhibition at 1.25 µg/mL (K562 [6]) | IC50 (K562 [7]) | further results
CC(C)C1c2ncn(Cc3ccccc3)c2NC(=O)N1Cc1ccccc1 (configuration not stated) | 51% | 10 µg/mL (≈ 27.7 µM) |  |  |  | 
O=C1Nc2ncn(Cc3ccccc3)c2C(c2ccccc2)N1Cc1ccccc1 (configuration not stated) | 48% | > 10 µg/mL |  |  |  | 
O=c1nc2c(ncn2Cc2ccccc2)c(C(F)(F)F)n1Cc1ccccc1 | 11% | > 10 µg/mL |  |  |  | 
O=c1nc2c(ncn2Cc2ccccc2)c(-c2cccs2)n1Cc1ccccc1 |  |  |  |  |  | MIC (Lacticaseibacillus casei [3]): > 10 µg/mL; inhibition at 12.5 µg/mL [4]: 0%
CC1c2ncn(Cc3ccccc3)c2NC(=O)N1Cc1ccccc1 (configuration not stated) | 98% | 1.4 µg/mL (≈ 4.21 µM) | 76.4% | 33% | 2.5 µg/mL (≈ 7.52 µM) | 
O=C1Nc2[nH]cnc2C(C#CC2CC2)(C(F)(F)F)N1 (configuration not stated) |  | > 1 µg/mL |  |  | > 1 µg/mL | inhibition at 1 µg/mL (K562 [8]): 0.8%; inhibition at 1 µg/mL (K562 [9]): 0.3%
O=c1nc2c(ncn2Cc2ccccc2)c(C#Cc2ccccc2)n1Cc1ccccc1 | 100% | 0.7 µg/mL (≈ 1.68 µM) |  |  | 1 µg/mL (≈ 2.4 µM) | inhibition at 1 µg/mL (K562 [10]): 48%; inhibition at 1 µg/mL (K562 [11]): 90%; MIC (Lacticaseibacillus casei [3]): > 10 µg/mL; IC50 (Vero): < 0.2 µg/mL; MIC [12]: 12.5 µg/mL (≈ 30 µM); inhibition at 12.5 µg/mL (Mycobacterium avium): 60%; inhibition at 12.5 µg/mL [13]: 95%
O=C1Nc2c(ncn2Cc2ccccc2)C(C#CC2CC2)N1Cc1ccccc1 (configuration not stated) | 98% | 1.3 µg/mL (≈ 3.4 µM) | 90% | 42% | 1.6 µg/mL (≈ 4.18 µM) | inhibition at 1.25 µg/mL (K562 [14]): 35%
O=c1nc2c(ncn2Cc2ccccc2)c(-c2ccccc2)n1Cc1ccccc1 | 70% |  |  |  |  | inhibition at 12.5 µg/mL [15]: 0%; MIC (Lacticaseibacillus casei [3]): > 10 µg/mL
Clc1nc(-c2cccs2)c2ncn(Cc3ccccc3)c2n1 |  |  |  |  |  | MIC [16]: 1.56 µg/mL (≈ 4.77 µM)
O=C1Nc2c(ncn2Cc2ccccc2)C(C#CC2CC2)(C(F)(F)F)N1Cc1ccccc1 (configuration not stated) | 100% | 0.2 µg/mL (≈ 0.444 µM) | 94% | 99% | 0.4 µg/mL (≈ 0.888 µM) | inhibition at 1.25 µg/mL (K562 [14]): 66%
O=c1nc2c(cn1Cc1ccccc1)ncn2Cc1ccccc1 |  | > 10 µg/mL | 16% | 5.7% | > 10 µg/mL | inhibition at 10 µg/mL (K562 [17]): 37%; inhibition at 1.25 µg/mL (K562 [14]): 4.4%
O=C1Nc2c(ncn2Cc2ccccc2)C(C#Cc2ccccc2)N1Cc1ccccc1 (configuration not stated) |  | 0.8 µg/mL (≈ 1.91 µM) |  |  | 1.4 µg/mL (≈ 3.35 µM) | inhibition at 1 µg/mL (K562 [10]): 20%; inhibition at 10 µg/mL (K562 [18]): 100%; inhibition at 1 µg/mL (K562 [19]): 59%
O=C1Nc2c(ncn2Cc2ccccc2)C(C(F)(F)F)N1Cc1ccccc1 (configuration not stated) | 97% | 2 µg/mL (≈ 5.18 µM) | 51% | 26% | 10 µg/mL (≈ 25.9 µM) | inhibition at 1.25 µg/mL (K562 [14]): 15.4%
O=c1nc2c(ncn2Cc2ccccc2)c(C#CC2CC2)n1Cc1ccccc1 | 97% | 0.2 µg/mL (≈ 0.526 µM) | 98% | 100% | 0.4 µg/mL (≈ 1.05 µM) | inhibition at 1.25 µg/mL (K562 [14]): 98%
CCC1(c2ccccc2)c2ncn(Cc3ccccc3)c2NC(=O)N1Cc1ccccc1 (configuration not stated) | 80% |  |  |  |  | 
CC(C)c1c2ncn(Cc3ccccc3)c2nc(=O)n1Cc1ccccc1 | 18% | > 10 µg/mL |  |  |  | 
O=C1Nc2c(ncn2Cc2ccccc2)C(c2ccccc2)N1Cc1ccccc1 (configuration not stated) | 90% | 0.2 µg/mL (≈ 0.507 µM) | 69% | 85% | 5.1 µg/mL (≈ 12.9 µM) | inhibition at 1.25 µg/mL (K562 [14]): 9.1%
O=c1nc2c(ncn2Cc2ccccc2)c(-c2ccco2)n1Cc1ccccc1 |  |  |  |  |  | MIC (Lacticaseibacillus casei [3]): > 10 µg/mL; inhibition at 12.5 µg/mL [20]: 0%
O=C1N(Cc2ccccc2)c2nc[nH]c2C(c2ccccc2)N1Cc1ccccc1 (configuration not stated) | 32% | > 10 µg/mL |  |  |  | MIC (Lacticaseibacillus casei [21]): 10 µg/mL (≈ 25.3 µM)
Sc1ncnc2nc[nH]c12 [MERCAPTOPURINE ANHYDROUS] |  | 0.4 µg/mL (≈ 2.63 µM) |  |  |  | IC50 (K562 [22]): 8.5 µg/mL (≈ 55.9 µM)
